Hits are enriched below; roughly 3.8% of the tested compounds scored in any of these assays.
HCV NS3 hel inh = inhibitors of Hepatitis C virus NS3 helicase; inhibition, % at 10.9 µM; hit rate 0.56% among 290,000; AID 1800; NS3 helicase DNA unwinding, Cy5 molecular beacon fluorescence;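 active = inhibition above the mean of all tested compounds plus 3 SD, set per campaign, cut at about 35% in these data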;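 also: 0% = DMSO wells and 100% = thioflavine S control wells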
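Test system: hepatitis C virus NS3 helicase domain fragment enzyme. Also added: annealed dual-labelled DNA beacon duplex, ATP-started. Timing: 60 min unwinding reaction at 25 °C after ATP addition. Technique: Cy5 fluorescence. Measure: % inhibition of unwinding.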
Hep lipid drop = modulators of hepatic lipid droplet formation. AML12 mouse hepatocytes, oleate lipid droplets, BODIPY imaging. inhibition, % at 6.5 µM. hit rate 0.4% among 240,000;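 active = lipid droplet intensity inhibited by at least 50%, with more than 500 cells counted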
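Assay system: AML12 mouse liver cells | Compound: 6.5 µM single-point dosing | Schedule: Overnight exposure | Technique: Fluorescence imaging, 20x objective, two fields per well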
HSP90 refold inh = HSP90 refolding inhibition in rabbit reticulocyte lysate; luciferase refolding luminescence, 3 h; inhibition, % at 5.6 µM; hit rate 0.91% among 290,000;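 active = inhibition above the screen-wide mean plus 3 SD, computed separately per campaign, cut at about 16% in these data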;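 also: 0% = DMSO wells and 100% = 60 µM geldanamycin wells; inhibitors lower the luminescence because luciferase stays unfolded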
HSF1 activator = increases HSF-1 driven luciferase reporter signal. activation, % at 9 µM. hit rate 1.7% among 300,000. NIH3T3-HGL HSF-1 luciferase reporter, MG132, 8 h; 100% = twice DMSO control signal;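 active = mean replicate activation of at least 50% with a set share of replicates each reaching 50%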;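 also: 0% = median of the neutral control wells and 100% = twice that signal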
HSF1 inh = HSF1 inhibition. activity change, negative = inhibition, % at 7.5 µM (by protocol). NIH3T3-HGL HSE-luciferase, MG132-induced, luminescence 8 h; hits give low values. AID 2098. hit rate 0.77% among 300,000;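 active = more than half of replicate wells show activity change below -50%, luminescence cut by over half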;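 also: luciferase reports HSF-1 transcriptional activity via heat shock element; 0% = median of DMSO wells and -100% = zero luminescence signal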
Active calls of the source: *; ? = inconclusive; / = no result shown.

SMILES	HCV NS3 hel inh	Hep lipid drop	HSP90 refold inh	HSF1 activator	HSF1 inh
Cc1cc(Cl)cc(Br)c1OCCCN1C(=O)NC(C)(C)C1=O	-6	/	-7	75*	32
CN(CCc1ccccc1)C1CCCN(S(=O)(=O)CC(F)(F)F)C1 (centres undefined)	-4	0	2	-6	1
Cc1ccc(/C=N/NC(=O)c2ccncc2)s1	0	6	-2	0	-8
Nc1ccccc1C#CC(=O)c1ccccc1	-10	-9	-1	84*	58
CCN(CC)CCNC(C(=O)Nc1cccc(C(C)=O)c1)c1ccccc1 (centres undefined)	-35	-24	7	30	1
O=C(CSc1ncnc2ccccc12)c1cccs1	1	10	0	60*	33
CSc1ncc(C(=O)Nc2cccnc2)c(C(F)(F)F)n1	-8	-4	3	-84	-79*
COc1ccc(N2C(=O)/C(=C\c3ccco3)N=C2SCC(=O)NC(C)(C)C)cc1Cl	7	-2	2	?	27
CCN(CC)S(=O)(=O)c1cccc(-c2nnc(SCC(N)=O)n2CCc2ccccc2)c1	0	0	2	-65	-60*
COc1ccccc1NC1=C(Cl)C(=O)N(C2CCCCC2)C1=O	-1	/	2	-87	-85*
Cc1ccc(S(=O)(=O)NCCNC(=O)N2CCOCC2)cc1	7	0	3	-2	-18
Cc1cc2c(cc1C)C(c1cccc([N+](=O)[O-])c1)CC(=O)N2 (centres undefined)	-7	-8	-1	63*	33
CCc1nnc(NC(=O)CSc2ccc(-c3nc4ccc(C)cc4[nH]3)cn2)s1	-7	6	-1	68*	26
CCCCCN(C(=O)CCC(=O)OC(C)C(=O)NC1CCCCC1)c1c(N)n(CCCC)c(=O)[nH]c1=O (centres undefined)	/	/	/	-2	2
NC(=O)CSC1=N/C(=C\c2ccco2)C(=O)N1c1ccc(OC(F)F)cc1	18	-2	5	72*	53
C/C=C1\COC(C(=O)NCc2cccc(OC)c2OC)(C(F)(F)F)C=C1C=C1CCCCC1 (centres undefined)	/	/	/	69*	56
COc1cccc2c1C(=O)c1c(O)c3c(c(O)c1C2=O)C[C@](O)(C(C)=O)C[C@H]3O[C@@H]1C[C@@H](N)[C@@H](O)[C@@H](C)O1	/	/	/	-63	-67*
Cc1ccccc1OCCN1C(=O)c2ccccc2C1=O	1	/	-3	20	17
CCOC(=O)C(=Cc1ccc(Br)cc1)C(=O)OCC	-5	-6	6	148*	113
CCN(CC)C(=O)COC(=O)c1ccc(C)c(NC(=O)c2ccco2)c1	9	-16	-2	-67	-59*
CC1CCCN(C2=C(NS(=O)(=O)c3ccc(Cl)cc3)C(=O)c3ccccc3C2=O)C1 (centres undefined)	-8	57*	6	20	0
COc1ccc(NC(=O)C2CCCN(S(=O)(=O)c3cccs3)C2)cc1OC (centres undefined)	6	/	-1	-13	-1
Cc1ccc(NC(=O)c2cc3cccc([N+](=O)[O-])c3[nH]2)cc1	3	4	5	164*	88
Cc1ccc2c(CN3CCC(C)CC3)cc(=O)oc2c1C	24	-10	3	54*	24
COc1ccc(C(=O)CC(=O)C(=O)Nc2cccc([N+](=O)[O-])c2C)cc1	34	/	-4	58*	19
SMILES	HCV NS3 hel inh	Hep lipid drop	HSP90 refold inh	HSF1 activator	HSF1 inh
COc1ccc(/C=N/NC(=O)CC(=O)NC2CCCCC2)cc1	-5	0	-1	24	2
N#CCCn1[nH]c(-c2ccccc2)cc1=O	10	-2	31*	22	20
Cc1ccc2c(COC(=O)c3ccc(C)c(C)c3)cc(=O)oc2c1	7	-18	3	21	-2
CC1(c2ccc3ccccc3c2)NC(=O)N(CC(=O)N2CCN(c3ccccc3O)CC2)C1=O (centres undefined)	7	-28	-4	19	-1
C(=C\c1ccccn1)/c1ccncc1	-7	1	2	13	-5
CCCc1cc(=O)oc2cc(C)cc(OCC(=O)N3CCC(C(N)=O)CC3)c12	21	-7	0	6	-1
COC(=O)Cc1c(C)c2ccc(OC(=O)c3ccccc3)cc2oc1=O	5	-4	1	61*	27
N#C/C(=C/c1ccc(Br)o1)C(N)=O	3	-5	-3	-92	-92*
CN(Cc1ccccc1)C(=O)CCCn1c(=O)c2cccn2c2cccnc21	0	-23	-3	0	-2
CCN(CC(=O)NC(C)(C)C)C(=O)CN1c2cccc3cccc(c23)S1(=O)=O	-10	3	2	-7	-7
Cc1cc(C(=O)c2ccc(C(C)(C)C)cc2)c(NC(=O)CCl)s1	4	13	-2	94*	44
CCOC(=O)C1=C(c2ccccc2)NC(=O)NC1c1cc(Cl)c(O)c(OC)c1 (centres undefined)	3	-12	-1	-28	-7
CCc1ccc(CCC(=O)Nc2ccc(Cl)cc2)o1	8	0	0	7	-2
COc1ccc(C(NC(=O)c2c(F)c(F)c(F)c(F)c2F)c2ccccc2)cc1 (centres undefined)	-9	2	-4	53*	41
Cc1ccc(C2=NN(C(=O)c3cccs3)C(c3ccccc3O)C2)cc1 (centres undefined)	-1	15	-2	80*	54
CCOC(=O)C(C)Oc1cc(Cl)c(C=O)cc1OC (centres undefined)	-4	15	3	51*	14
CCC(Sc1ccc2nnc(-c3cccnc3)n2n1)C(=O)O (centres undefined)	6	17	-3	-30	-24
Cc1csc(-c2cnn(-c3ccccc3)c2NC(=O)c2cccc(C(F)(F)F)c2)n1	4	-80	3	81*	48
CCC(CC)C(=O)Nc1cccc(-c2ccc3nncn3n2)c1	1	2	-4	-12	0
CCOC(=O)N1CCN(S(=O)(=O)N2CCCC(C(=O)NCCCN3CCCCC3)C2)CC1 (centres undefined)	0	-1	-2	-11	0
COC(=O)c1ccc(NC(=O)CSc2nnc(C)n2-c2ccccc2)cc1	-6	0	-2	6	3
COCCCN=C1NN=C(c2cc(C)n(Cc3ccco3)c2C)CS1	-23	?	5	21	-8
Cc1ccc(COc2ccc3c(c2)OCO3)cc1	-4	-4	3	59*	51
CCc1ccccc1NC(=O)COc1cccc2ccc(C)nc12	-1	-9	1	-82	-77*
COc1cccc(NC(=O)COC(=O)c2nc3nccc(C)n3n2)c1	-3	/	0	0	-8
Cc1cc(C)n2nc(C(=O)N/N=C/c3cccs3)nc2n1	2	4	4	23	-5
COc1ccccc1/C=C/C(=C1/C(=O)N(c2ccccc2)N=C1C)c1ccc(C)cc1	-1	53*	-5	-10	-8
S=C(NCc1ccccn1)Nc1cccc(Cl)c1	1	/	-3	60*	28
CCc1cc(C=NC2CCCCC2)c(O)s1	2	/	3	-63	-56*

Screening results from PubChem BioAssay.
